Laboratory results from ChEMBL document CHEMBL1817629, “Design, synthesis, bioconversion, and pharmacokinetics evaluation of new ester prodrugs of olmesartan” (Eur J Med Chem, 2011).

Assays:
[1] = Metabolic stability in rat plasma assessed as compound remaining at 50 ug/mL after 30 mins by LC-MS/MS analysis; format: ADME, cell-free; details: read-out: Stability
Summary of the method: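 Prodrug at 50 μg/mL in rat plasma, incubated 30 min at 37 °C; samples analyzed immediately by LC-MS/MS, reported as percent of compound remaining.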

[2] = Stability of the compound in rat plasma assessed as half life at 1 uM by LC/MS/MS analysis; format: ADME, cell-free
Summary of the method: (§1)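 Prodrug added from acetonitrile stock (100 μM) to rat plasma or simulated gastric juice at final 1 μM. Held at 37 °C, sampled 0, 15, 30, 60, 120 min. Quenched with two volumes cold acetonitrile containing internal standard, centrifuged, supernatant analyzed by LC-MS/MS. Half-life as mean of duplicate experiments.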

[3] = Stability of the compound in simulated gastric juice assessed as half life at 1 uM by LC/MS/MS analysis; format: physicochemical; summary of the method: as §1
[4] = Stability of the compound in rat liver microsomes assessed as half life at 1 uM by LC/MS/MS analysis; format: ADME, Microsome
Summary of the method: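 Rat liver microsomes (0.5 mg/mL total protein) with 1.2 mM NADPH in 100 mM phosphate buffer pH 7.4; prodrug added from acetonitrile stock (100 μM) to final 1 μM. Kept at 37 °C, sampled 0, 15, 30, 60, 120 min. Stopped with two volumes cold acetonitrile plus internal standard, centrifuged, supernatant by LC-MS/MS. Mean of duplicate experiments.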

Structure (SMILES) | remaining at 0.5 h, 50 ug/mL [1] [%] | half-life at 1 µM [2] [min] | half-life at 1 µM [3] [min] | half-life at 1 µM [4] [min]
CCCc1nc(C(C)(C)O)c(C(=O)OC(C)OC(=O)c2ccccc2)n1Cc1ccc(-c2ccccc2-c2nnn[nH]2)cc1 (stereo not drawn) | 85.8 | – | – | –
CCCc1nc(C(C)(C)O)c(C(=O)OCOC(=O)C23CC4CC(CC(C4)C2)C3)n1Cc1ccc(-c2ccccc2-c2nnn[nH]2)cc1 | 79.8 | 10 | 312 | 2.28
CCCc1nc(C(C)(C)O)c(C(=O)OCc2c[nH]c(=O)[nH]c2=O)n1Cc1ccc(-c2ccccc2-c2nnn[nH]2)cc1 | 96.3 | – | – | –
CCCCCCCCOC(=O)c1c(C(C)(C)O)nc(CCC)n1Cc1ccc(-c2ccccc2-c2nnn[nH]2)cc1 | 90.2 | – | – | –
CCCc1nc(C(C)(C)O)c(C(=O)OC(C)OC(=O)C2CCCCC2)n1Cc1ccc(-c2ccccc2-c2nnn[nH]2)cc1 (stereo not drawn) | – | 9.68 | 928 | 2.7
CCCc1nc(C(C)(C)O)c(C(=O)OCc2oc(=O)oc2C)n1Cc1ccc(-c2ccccc2-c2nnn[nH]2)cc1 [OLMESARTAN MEDOXOMIL] | – | 0.956 | > 1000 | 4.95
